# In ChEMBL document CHEMBL1128239, “Structure-activity relationships of lactone ring-opened analogs of the antimalarial 1,2,4-trioxane artemisinin” (J Med Chem, 1995):
# Columns and labels:
# [1] = test system: Plasmodium falciparum; assay: In vitro antimalarial activity against Plasmodium falciparum D6; type: functional, organism-based
# [2] = test system: Plasmodium falciparum; assay: In vitro antimalarial activity against Plasmodium falciparum W-2; type: functional, organism-based
# [3] = test system: Mus musculus; assay: In vivo antimalarial activity against Plasmodium berghei. Activity expressed as ED90.; type: functional
# Procedure, shortened: (§1)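 Mice infected with drug-sensitive N strain of P. berghei; compound given subcutaneously as a single daily dose for 4 days. ED50 and ED90 reported in mg/kg.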
# [4] = test system: Mus musculus; assay: In vivo antimalarial activity against Plasmodium berghei. Activity expressed as ED50.; type: functional; procedure, shortened: as §1
SMILES,IC50 [1],IC50 [2],ED90 [3],ED50 [4]
CO[C@H]1O[C@@]2(C)CC[C@H]3CCC[C@@H](CCOCc4ccccn4)[C@]31OO2,18 ng/mL,7 ng/mL,,
CO[C@H]1O[C@@]2(C)CC[C@H]3CCC[C@@H](CCOCc4ccc(F)cc4)[C@]31OO2,3 ng/mL,4.5 ng/mL,13.5 mg/kg,7.6 mg/kg
CO[C@H]1O[C@@]2(C)CC[C@H]3CCC[C@@H](CCOCc4cc[n+](C)cc4)[C@]31OO2.[I-],,85 ng/mL,,
CO[C@H]1O[C@@]2(C)CC[C@H]3CCC[C@@H](CCOCc4ccccc4)[C@]31OO2,8 ng/mL,3 ng/mL,,
CO[C@H]1O[C@@]2(C)CC[C@H]3CCC[C@@H](CCOCc4ccncc4)[C@]31OO2,10 ng/mL,7.5 ng/mL,,
CO[C@H]1O[C@@]2(C)CC[C@H]3CCC[C@@H](CCOCc4ccc(-c5ccccc5)cc4)[C@]31OO2,6 ng/mL,6 ng/mL,,
C[C@H]1[C@H](OC(=O)CCC(=O)[O-])O[C@@H]2O[C@@]3(C)CC[C@H]4[C@H](C)CC[C@@H]1[C@@]24OO3.[Na+] [SODIUM ARESUNATE],,,4.9 mg/kg,1.5 mg/kg
